# Experimental data published in ChEMBL document CHEMBL5625186, “Synthesis, cytotoxicity, antioxidant activity and molecular modeling of new NSAIDs-EBS derivatives” (Eur J Med Chem, 2023).
# Calls of active or inactive are those of the source. No cut-off for these calls is given here.
# How the values were obtained:
# A549 = experiment: Cytotoxicity against human A549 cells measured after 24 to 72 hrs by MTT assay; assay type: functional, cell-based
# In short: (§1)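 Cells were grown in RPMI 1640 with 10% FBS and penicillin/streptomycin at 37 °C, 5% CO2. They were seeded at 1×10^4 cells/well and allowed to attach for 24 h. Compounds at various concentrations were then applied for 24, 48 or 72 h (DMSO below 1.25%). MTT (5.0 mg/mL) was added 3 h before the end, formazan was dissolved in DMSO and OD was read at 570 nm. Doxorubicin served as reference. Data are mean ± SD, n=3.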
# MCF7 = experiment: Cytotoxicity against human MCF7 cells measured after 24 to 72 hrs by MTT assay; assay type: functional, cell-based; in short: as §1
# BGC-823 = experiment: Cytotoxicity against human BGC-823 cells measured after 24 to 72 hrs by MTT assay; assay type: functional, cell-based; in short: as §1
# SW480 = experiment: Cytotoxicity against human SW480 cells measured after 24 to 72 hrs by MTT assay; assay type: functional, cell-based; in short: as §1
# [1] = target: T1, Thioredoxin reductase 1, cytoplasmic (Rattus norvegicus, UniProt O89049); experiment: Inhibition of rat TrxR1 using DTNB as substrate preincubated for 15 mins followed by substrate addition and measured for 20 mins by colorimetric method
# T1 sequence (O89049 whole entry): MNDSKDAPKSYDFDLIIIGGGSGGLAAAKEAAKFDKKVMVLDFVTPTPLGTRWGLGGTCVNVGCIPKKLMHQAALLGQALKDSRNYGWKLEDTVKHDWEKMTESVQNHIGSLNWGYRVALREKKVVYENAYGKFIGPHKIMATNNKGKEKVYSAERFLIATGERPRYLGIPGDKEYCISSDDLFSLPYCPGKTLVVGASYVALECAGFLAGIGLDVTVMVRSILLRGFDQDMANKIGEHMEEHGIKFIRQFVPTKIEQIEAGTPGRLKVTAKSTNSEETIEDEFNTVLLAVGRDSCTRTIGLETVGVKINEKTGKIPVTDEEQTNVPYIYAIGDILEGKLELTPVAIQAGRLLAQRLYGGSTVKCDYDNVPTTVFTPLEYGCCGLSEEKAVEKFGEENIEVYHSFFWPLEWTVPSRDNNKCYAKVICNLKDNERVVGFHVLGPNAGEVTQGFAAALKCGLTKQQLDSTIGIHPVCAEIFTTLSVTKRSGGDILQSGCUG
# In short: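 Rat TrxR1 (5 nM) was used in 100 mM potassium phosphate pH 7.0 with 1 mM EDTA, 0.1 mg/ml BSA and 0.2 mM NADPH. […] DTNB was then added and the A412 increase was monitored for 20 min.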
# [2] = Potency index, ratio of test compound to vitamin C antioxidant activity assessed as DPPH radical scavenging activity incubated for 30 mins under dark condition; assay type: functional
# In short: (§2)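 Compounds at a range of concentrations were mixed with DPPH solution and kept 30 min in the dark. Absorbance was read at 517 nm. % activity = [(control A − sample A)/control A] × 100. Vitamin C and ebselen served as positive controls and DMSO as the negative control. Fold is expressed relative to vitamin C (set as 1). Values are mean ± SD of three independent experiments.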
# [3] = Antioxidant activity assessed as DPPH radical scavenging activity incubated for 30 mins under dark condition relative to control; assay type: functional; parameters: concentration or dose not given beside the values; in short: as §2
# HeLa = experiment: Cytotoxicity against human HeLa cells measured after 24 to 72 hrs by MTT assay; assay type: functional, cell-based; in short: as §1
# [4] = Antioxidant activity assessed as glutathione peroxidase-like activity at 41 mM measured over 3 mins; assay type: functional
# In short: (§3)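 GPx-like rate measured from GSH/glutathione reductase/NADPH coupling in 50 mM phosphate buffer with 0.1% Triton X-100. The compound was added from a 41 mM solution, and the reaction was started with H2O2 (0.8 mM). A340 was followed for 3 min and expressed as ΔA/min. Values were corrected for the H2O2 + GSH background, and for the compound's own absorbance if coloured. Ebselen (41 mM) served as reference.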
# DNA = experiment: Induction of bleomycin-dependent DNA (unknown origin) damage assessed as absorbance at 0.1 mg/ml measured after 1 hr; assay type: nucleic-acid assay
# In short: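 The bleomycin-iron/DNA mixture was incubated at 37 °C for 1 h and stopped with 0.1 M EDTA. Colour was developed with 1% TBA plus 25% HCl at 80 °C for 30 min. After ice cooling, DNA damage was read as the increase in absorbance at 532 nm. L-ascorbic acid served as the positive control.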
# [5] = Antioxidant activity assessed as glutathione peroxidase-like activity at 41 mM measured over 3 mins relative to ebselen glutathione peroxidase-like activity; assay type: functional; in short: as §3
SMILES,IC50 (A549),IC50 (MCF7),IC50 (BGC-823),IC50 (SW480),EC50 [1],Ratio [2],inhibition [3],IC50 (HeLa),Activity [4],Activity (DNA),fold change (FC) [5]
CC(C(=O)NCCn1[se]c2ccccc2c1=O)c1ccc(-c2ccccc2)c(F)c1 (stereo unspecified),13.6 µM,14.9 µM,9.5 µM,11.3 µM,28.5 µM,0.4,42.5%,10.4 µM,Active,85.7,
Cc1cccc(Nc2ccccc2C(=O)NCCn2[se]c3ccccc3c2=O)c1C,5.2 µM,5.3 µM,6.5 µM,7.2 µM,26.6 µM,0.4,37.4%,8.8 µM,Active,72.4,
COc1cccc2c1C(=O)c1c(O)c3c(c(O)c1C2=O)C[C@@](O)(C(=O)CO)C[C@@H]3O[C@H]1C[C@H](N)[C@H](O)[C@H](C)O1 [DOXORUBICIN],9.4 µM,12.8 µM,9.8 µM,12.4 µM,,,,11.5 µM,,,
C=C(C(=O)NCCn1[se]c2ccccc2c1=O)c1ccc(CC(C)C)cc1,9.4 µM,15.7 µM,12.5 µM,11.4 µM,23.5 µM,0.3,33.5%,10.6 µM,Active,68.4,
COc1ccc2c(c1)c(CC(=O)NCc1ccc(-n3[se]c4ccccc4c3=O)cc1)c(C)n2C(=O)c1ccc(Cl)cc1,10.3 µM,11.3 µM,9.2 µM,7.5 µM,15.7 µM,0.8,78.7%,14.3 µM,Active,101,
COc1ccc2cc([C@H](C)C(=O)O)ccc2c1 [NAPROXEN],> 50 µM,> 50 µM,> 50 µM,> 50 µM,,,,> 50 µM,,,
COc1ccc2cc(C(C)C(=O)NCCn3[se]c4ccccc4c3=O)ccc2c1 (stereo unspecified),14.7 µM,16.5 µM,13.5 µM,15.7 µM,28.4 µM,0.3,28.6%,8.8 µM,Active,123,
CC(=O)Oc1ccccc1C(=O)NCc1ccc(-n2[se]c3ccccc3c2=O)cc1,2.1 µM,1.5 µM,2.4 µM,2.8 µM,8.8 µM,0.5,57.3%,1.7 µM,Active,108,< 3
COc1ccc2cc(C(C)C(=O)NCc3ccc(-n4[se]c5ccccc5c4=O)cc3)ccc2c1 (stereo unspecified),11.4 µM,13.8 µM,13.5 µM,7.4 µM,14.6 µM,0.7,68.6%,9.7 µM,Active,82.8,
CC(C(=O)NCc1ccc(-n2[se]c3ccccc3c2=O)cc1)c1ccc(-c2ccccc2)c(F)c1 (stereo unspecified),12.3 µM,11.3 µM,6.5 µM,8.3 µM,11.2 µM,0.6,58.2%,9.5 µM,Active,57.3,
O=c1c2ccccc2[se]n1-c1ccccc1 [EBSELEN],> 50 µM,> 50 µM,> 50 µM,> 50 µM,,,,> 50 µM,,,
CC(C)Cc1ccc(C(C)C(=O)NCc2ccc(-n3[se]c4ccccc4c3=O)cc2)cc1 (stereo unspecified),8.1 µM,12.4 µM,7.5 µM,10.4 µM,17.2 µM,0.4,42.6%,9.3 µM,Active,106,
